Assays:
Type in all cases: functional
[1] = system: Escherichia coli; assay: Antibacterial activity against Escherichia coli ATCC 25922 after 12 hrs by broth-dilution method; conditions: ATCC 25922, 12 h
In short: (§1)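 Standardized ATCC strains were tested in triplicate by broth dilution. The panel comprised Gram-negative E. coli, Gram-positive B. subtilis and S. aureus, and the yeasts S. cerevisiae and C. albicans. Minimum inhibitory concentration was determined for the growth-inhibition lines. Minimum fungicidal concentration was determined for the fungicidal yeast lines.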

[2] = system: Bacillus spizizenii; assay: Antibacterial activity against Bacillus subtilis ATCC 6633 after 12 hrs by broth-dilution method; conditions: ATCC 6633, 12 h; in short: as §1
[3] = system: Staphylococcus aureus; assay: Antibacterial activity against Staphylococcus aureus BAA-2313 after 12 hrs by broth-dilution method; conditions: BAA-2313, 12 h; in short: as §1
[4] = system: Saccharomyces cerevisiae; assay: Antifungal activity against Saccharomyces cerevisiae ATCC 9763 after 12 hrs by broth-dilution method; conditions: ATCC 9763, 12 h; in short: as §1
[5] = system: Candida albicans; assay: Antifungal activity against Candida albicans ATCC 10231 after 12 hrs by broth-dilution method; conditions: ATCC 10231, 12 h; in short: as §1
[6] = system: Saccharomyces cerevisiae; assay: Fungicidal activity against Saccharomyces cerevisiae ATCC 9763 after 48 hrs by broth-dilution method; conditions: ATCC 9763, 48 h, read-out: MFC99.9; in short: as §1
[7] = system: Candida albicans; assay: Fungicidal activity against Candida albicans ATCC 10231 after 48 hrs by broth-dilution method; conditions: ATCC 10231, 48 h, read-out: MFC99.9; in short: as §1

O=C(O)CC[C@H]1NC(=O)[C@@H]2CCCN2C1=O
> 200 µg/mL: MIC [1] | MIC [2] | MIC [3] | MIC [4] | MIC [5] | MFC [6] | MFC [7]

O=C1NCC(=O)N2CCC[C@H]12
> 200 µg/mL: MIC [1] | MIC [2] | MIC [3] | MIC [4] | MIC [5] | MFC [6] | MFC [7]

O=C(O)C[C@@H]1NC(=O)[C@@H]2CCCN2C1=O
> 200 µg/mL: MIC [1] | MIC [2] | MIC [3] | MIC [4] | MIC [5] | MFC [6] | MFC [7]

O=C1[C@@H]2CCCN2C(=O)[C@H]2C[C@H](O)CN12
> 200 µg/mL: MIC [1] | MIC [2] | MIC [3] | MIC [4] | MIC [5] | MFC [6] | MFC [7]

C[C@@H]1NC(=O)[C@@H]2CCCN2C1=O
> 200 µg/mL: MIC [1] | MIC [2] | MIC [3] | MIC [4] | MIC [5] | MFC [6] | MFC [7]

C[C@H]1NC(=O)[C@@H]2CCCN2C1=O
> 200 µg/mL: MIC [1] | MIC [2] | MIC [3] | MIC [4] | MIC [5] | MFC [6] | MFC [7]

O=C(O)CC[C@H]1NC(=O)[C@H]2CCCN2C1=O
> 200 µg/mL: MIC [1] | MIC [2] | MIC [3] | MIC [4] | MIC [5] | MFC [6] | MFC [7]

C[C@@H](O)[C@H]1NC(=O)[C@@H]2CCCN2C1=O
> 200 µg/mL: MIC [1] | MIC [2] | MIC [3] | MIC [4] | MIC [5] | MFC [6] | MFC [7]
